These results are taken from ChEMBL document CHEMBL1157912, “Impact of nature and length of linker incorporated in agonists on toll-like receptor 9-mediated immune responses” (J Med Chem, 2010).

Test [1] deals with T1, Toll-like receptor 9 (Homo sapiens) (UniProt Q9NR96).
T1 sequence (whole entry): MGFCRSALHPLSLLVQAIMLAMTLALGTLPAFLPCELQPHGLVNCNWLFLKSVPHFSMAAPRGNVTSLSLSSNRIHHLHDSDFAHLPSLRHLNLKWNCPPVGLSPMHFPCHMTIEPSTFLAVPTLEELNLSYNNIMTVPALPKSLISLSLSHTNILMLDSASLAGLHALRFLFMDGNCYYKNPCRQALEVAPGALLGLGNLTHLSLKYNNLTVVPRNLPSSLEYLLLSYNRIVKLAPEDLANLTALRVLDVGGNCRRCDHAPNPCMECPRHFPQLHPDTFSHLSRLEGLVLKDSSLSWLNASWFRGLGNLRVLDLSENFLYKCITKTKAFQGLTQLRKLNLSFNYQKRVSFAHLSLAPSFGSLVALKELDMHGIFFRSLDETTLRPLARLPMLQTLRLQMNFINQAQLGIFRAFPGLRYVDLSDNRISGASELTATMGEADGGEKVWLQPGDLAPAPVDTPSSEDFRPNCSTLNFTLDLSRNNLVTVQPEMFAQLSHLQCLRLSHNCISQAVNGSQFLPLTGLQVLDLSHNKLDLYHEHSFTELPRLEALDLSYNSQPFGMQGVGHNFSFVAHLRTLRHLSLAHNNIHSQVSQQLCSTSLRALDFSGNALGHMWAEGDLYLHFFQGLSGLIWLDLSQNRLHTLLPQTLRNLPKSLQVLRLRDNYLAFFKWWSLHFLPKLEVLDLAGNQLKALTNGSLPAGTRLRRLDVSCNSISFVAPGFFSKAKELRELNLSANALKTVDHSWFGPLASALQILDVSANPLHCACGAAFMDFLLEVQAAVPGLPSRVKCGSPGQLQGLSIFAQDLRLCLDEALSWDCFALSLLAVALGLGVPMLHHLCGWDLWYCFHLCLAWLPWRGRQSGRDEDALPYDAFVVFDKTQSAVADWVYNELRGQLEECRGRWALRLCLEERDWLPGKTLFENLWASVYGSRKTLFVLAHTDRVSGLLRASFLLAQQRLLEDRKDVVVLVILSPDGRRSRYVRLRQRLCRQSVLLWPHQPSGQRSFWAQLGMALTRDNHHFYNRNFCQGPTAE
Nature of the test: Induction of TLR9-mediated immune stimulation in human PBMC assessed as IL12 production at 2 ug/ml after 24 hrs by luminex multiplex assay (RVb = 0.00 ng/ml).

The target in test [2] is T2, Toll-like receptor 9 (Mus musculus) (UniProt Q9EQU3).
T2 sequence (whole entry): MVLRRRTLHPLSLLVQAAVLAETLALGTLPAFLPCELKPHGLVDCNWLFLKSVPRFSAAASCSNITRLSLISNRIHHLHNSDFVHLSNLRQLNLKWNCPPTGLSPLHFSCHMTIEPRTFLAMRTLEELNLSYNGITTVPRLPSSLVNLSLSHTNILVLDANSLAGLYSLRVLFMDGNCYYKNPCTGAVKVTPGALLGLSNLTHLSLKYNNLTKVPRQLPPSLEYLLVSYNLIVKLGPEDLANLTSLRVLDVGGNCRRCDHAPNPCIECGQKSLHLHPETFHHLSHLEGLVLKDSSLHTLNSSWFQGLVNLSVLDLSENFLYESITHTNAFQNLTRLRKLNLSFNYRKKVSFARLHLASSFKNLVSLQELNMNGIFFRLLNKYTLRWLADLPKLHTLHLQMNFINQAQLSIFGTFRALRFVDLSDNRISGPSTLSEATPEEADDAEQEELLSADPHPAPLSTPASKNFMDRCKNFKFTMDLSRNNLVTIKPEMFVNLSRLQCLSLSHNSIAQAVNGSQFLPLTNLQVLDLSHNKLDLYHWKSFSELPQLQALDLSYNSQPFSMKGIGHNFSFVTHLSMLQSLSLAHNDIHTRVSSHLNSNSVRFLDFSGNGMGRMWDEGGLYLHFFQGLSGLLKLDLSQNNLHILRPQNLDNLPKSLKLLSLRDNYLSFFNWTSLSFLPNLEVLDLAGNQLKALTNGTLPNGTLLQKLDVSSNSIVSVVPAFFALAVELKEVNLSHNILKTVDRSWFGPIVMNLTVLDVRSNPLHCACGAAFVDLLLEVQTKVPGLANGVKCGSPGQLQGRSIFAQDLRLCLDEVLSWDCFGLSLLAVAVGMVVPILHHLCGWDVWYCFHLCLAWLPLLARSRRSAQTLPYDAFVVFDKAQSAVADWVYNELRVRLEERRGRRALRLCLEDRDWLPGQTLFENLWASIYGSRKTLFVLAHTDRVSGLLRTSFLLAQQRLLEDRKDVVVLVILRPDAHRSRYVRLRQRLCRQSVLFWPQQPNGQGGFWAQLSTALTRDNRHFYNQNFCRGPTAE
Nature of the test: Activation of mouse TLR9 expressed in HEK293 cells assessed as induction of NF-kappaB activity after 18 hrs by SEAP assay. The test is classed as cell-based. An outline of the steps:
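HEK293 cells stably expressing mouse TLR9 were grown in DMEM with 10% heat-inactivated FBS. At 80% confluence they were transiently transfected with a SEAP reporter plasmid (100 ng/well, lipofectamine) for 6 h. Medium was then replaced and agonists were added for 18 h. Supernatant SEAP was read with QuantiBlue substrate at 620-645 nm. Results are expressed as fold NF-κB activity over PBS control.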

For test [3], the target named is T1, Toll-like receptor 9 (Homo sapiens). Nature of the test: Induction of TLR9-mediated immune stimulation in human PBMC assessed as RANTES production at 2 ug/ml after 24 hrs by luminex multiplex assay (RVb = 0.05 +/- 0.04 ng/ml).
The target is the same in test [4]. Nature of the test: Induction of TLR9-mediated immune stimulation in human PBMC assessed as MIP1beta production at 2 ug/ml after 24 hrs by luminex multiplex assay (RVb = 0.03 +/- 0.02 ng/ml).
The target is the same in test [5]. Nature of the test: Induction of TLR9-mediated immune stimulation in human PBMC assessed as MIP1alpha production at 2 ug/ml after 24 hrs by luminex multiplex assay (RVb = 0.01 ng/ml).
The target is the same in test [6]. Nature of the test: Induction of TLR9-mediated immune stimulation in human PBMC assessed as IP10 production at 2 ug/ml after 24 hrs by luminex multiplex assay (RVb = 0.00 ng/ml).
Test [7] shares this target. Nature of the test: Induction of TLR9-mediated immune stimulation in human PBMC assessed as RANTES production at 10 ug/ml after 24 hrs by luminex multiplex assay (RVb = 0.05 +/- 0.04 ng/ml).
Test [8] has the same target. Nature of the test: Induction of TLR9-mediated immune stimulation in human PBMC assessed as MIP1beta production at 10 ug/ml after 24 hrs by luminex multiplex assay (RVb = 0.03 +/- 0.02 ng/ml).
For test [9] the target is unchanged. Nature of the test: Induction of TLR9-mediated immune stimulation in human PBMC assessed as IL1Ralpha production at 2 ug/ml after 24 hrs by luminex multiplex assay (RVb = 0.12 +/- 0.03 ng/ml).
The target is the same in test [10]. Nature of the test: Induction of TLR9-mediated immune stimulation in human PBMC assessed as IL2R production at 10 ug/ml after 24 hrs by luminex multiplex assay (RVb = 0.02 +/- 0.01 ng/ml).

With `Cc1cn([C@H]2C[C@H](OCCOCCOCCOCCOP(=O)(S)O[C@H]3C[C@H](n4cc(C)c(=O)[nH]c4=O)O[C@@H]3COP(=O)(S)O[C@H]3[C@@H](O)[C@H](n4ccc(N)nc4=O)O[C@@H]3COP(=O)(S)O[C@H]3C[C@H](n4cc(C)c(=O)[nH]c4=O)O[C@@H]3COP(=O)(S)O[C@H]3C[C@H](n4cc(C)c(=O)[nH]c4=O)O[C@@H]3COP(=O)(S)O[C@H]3C[C@H](n4ccc5c(=O)[nH]c(N)nc54)O[C@@H]3COP(=O)(S)O[C@H]3[C@@H](O)[C@H](n4ccc(N)nc4=O)O[C@@H]3COP(=O)(S)O[C@H]3C[C@H](n4cc(C)c(=O)[nH]c4=O)O[C@@H]3COP(=O)(S)O[C@H]3[C@@H](O)[C@H](n4cnc5c(=O)[nH]c(N)nc54)O[C@@H]3COP(=O)(S)O[C@H]3C[C@H](n4cc(C)c(=O)[nH]c4=O)O[C@@H]3COP(=O)(S)O[C@H]3[C@@H](O)[C@H](n4ccc(N)nc4=O)O[C@@H]3COP(=O)(S)O[C@H]3C[C@H](n4cc(C)c(=O)[nH]c4=O)O[C@@H]3CO)[C@@H](COP(=O)(S)O[C@H]3[C@@H](O)[C@H](n4ccc(N)nc4=O)O[C@@H]3COP(=O)(S)O[C@H]3C[C@H](n4cc(C)c(=O)[nH]c4=O)O[C@@H]3COP(=O)(S)O[C@H]3C[C@H](n4cc(C)c(=O)[nH]c4=O)O[C@@H]3COP(=O)(S)O[C@H]3C[C@H](n4ccc5c(=O)[nH]c(N)nc54)O[C@@H]3COP(=O)(S)O[C@H]3[C@@H](O)[C@H](n4ccc(N)nc4=O)O[C@@H]3COP(=O)(S)O[C@H]3C[C@H](n4cc(C)c(=O)[nH]c4=O)O[C@@H]3COP(=O)(S)O[C@H]3[C@@H](O)[C@H](n4cnc5c(=O)[nH]c(N)nc54)O[C@@H]3COP(=O)(S)O[C@H]3C[C@H](n4cc(C)c(=O)[nH]c4=O)O[C@@H]3COP(=O)(S)O[C@H]3[C@@H](O)[C@H](n4ccc(N)nc4=O)O[C@@H]3COP(=O)(S)O[C@H]3C[C@H](n4cc(C)c(=O)[nH]c4=O)O[C@@H]3CO)O2)c(=O)[nH]c1=O` (stereo not given in full), the Activity in [1] is 0.11 ng/mL; in test [2] it was “Dose-dependent effect”; in test [3], 0.7 ng/mL; in test [4], 0.08 ng/mL; in test [5] it was 0.04 ng/mL; in test [6], 0.02 ng/mL. Besides, the Activity in test [7] came to 1.09 ng/mL; in test [8], 0.96 ng/mL; in [9] it was 9.05 ng/mL; in test [10], 0.17 ng/mL.

In the case of `Cc1cn([C@H]2C[C@H](OCC(O)COP(=O)(S)O[C@H]3C[C@H](n4cc(C)c(=O)[nH]c4=O)O[C@@H]3COP(=O)(S)O[C@H]3[C@@H](O)[C@H](n4ccc(N)nc4=O)O[C@@H]3COP(=O)(S)O[C@H]3C[C@H](n4cc(C)c(=O)[nH]c4=O)O[C@@H]3COP(=O)(S)O[C@H]3C[C@H](n4cc(C)c(=O)[nH]c4=O)O[C@@H]3COP(=O)(S)O[C@H]3C[C@H](n4ccc5c(=O)[nH]c(N)nc54)O[C@@H]3COP(=O)(S)O[C@H]3[C@@H](O)[C@H](n4ccc(N)nc4=O)O[C@@H]3COP(=O)(S)O[C@H]3C[C@H](n4cc(C)c(=O)[nH]c4=O)O[C@@H]3COP(=O)(S)O[C@H]3[C@@H](O)[C@H](n4cnc5c(=O)[nH]c(N)nc54)O[C@@H]3COP(=O)(S)O[C@H]3C[C@H](n4cc(C)c(=O)[nH]c4=O)O[C@@H]3COP(=O)(S)O[C@H]3[C@@H](O)[C@H](n4ccc(N)nc4=O)O[C@@H]3COP(=O)(S)O[C@H]3C[C@H](n4cc(C)c(=O)[nH]c4=O)O[C@@H]3CO)[C@@H](COP(=O)(S)O[C@H]3[C@@H](O)[C@H](n4ccc(N)nc4=O)O[C@@H]3COP(=O)(S)O[C@H]3C[C@H](n4cc(C)c(=O)[nH]c4=O)O[C@@H]3COP(=O)(S)O[C@H]3C[C@H](n4cc(C)c(=O)[nH]c4=O)O[C@@H]3COP(=O)(S)O[C@H]3C[C@H](n4ccc5c(=O)[nH]c(N)nc54)O[C@@H]3COP(=O)(S)O[C@H]3[C@@H](O)[C@H](n4ccc(N)nc4=O)O[C@@H]3COP(=O)(S)O[C@H]3C[C@H](n4cc(C)c(=O)[nH]c4=O)O[C@@H]3COP(=O)(S)O[C@H]3[C@@H](O)[C@H](n4cnc5c(=O)[nH]c(N)nc54)O[C@@H]3COP(=O)(S)O[C@H]3C[C@H](n4cc(C)c(=O)[nH]c4=O)O[C@@H]3COP(=O)(S)O[C@H]3[C@@H](O)[C@H](n4ccc(N)nc4=O)O[C@@H]3COP(=O)(S)O[C@H]3C[C@H](n4cc(C)c(=O)[nH]c4=O)O[C@@H]3CO)O2)c(=O)[nH]c1=O` (stereo not given in full), the Activity in [1] was 0.14 ng/mL; in test [2], “Dose-dependent effect”; in test [3], 0.29 ng/mL; in test [4] it was 0.11 ng/mL; in test [5], 0.05 ng/mL; in test [6], 0.03 ng/mL. For the same compound, the Activity in test [7] was 1.67 ng/mL; in [8], 1.41 ng/mL; in test [9], 13 ng/mL; in test [10], 0.19 ng/mL.
